Reference: ChEMBL document CHEMBL1159337, “Antitumor agents. 221.1 buceracidins A and B, two new flavanones from Bucida buceras” (J Nat Prod, 2003)
In brackets after ≈: the same amount, converted by molar mass.

Key:
A549 = assay: Cytotoxicity against human A549 cells after 3 days by SRB assay; type: functional, cell-based; details: A549, 72 h
Method in brief: (§1)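 Stock cultures were kept in RPMI-1640 with 25 mM HEPES, 0.25% sodium bicarbonate, 10% FBS and 100 µg/mL kanamycin. Freshly trypsinized cells were seeded at 1500-7500 per well with compounds diluted from DMSO stock and cultured 3 days. Cells were fixed with cold 50% TCA, stained with 0.4% SRB, and the solubilized dye was read at 562 nm. IC50 was the concentration giving a 50% absorbance reduction versus untreated cells.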

KB [1] = assay: Cytotoxicity against human KB cells after 3 days by SRB assay; type: functional, cell-based; details: 72 h; method in brief: as §1
PC-3 = assay: Cytotoxicity against human PC3 cells after 3 days by SRB assay; type: functional, cell-based; details: PC-3, 72 h; method in brief: as §1
SK-MEL-2 = assay: Cytotoxicity against human SK-MEL-2 cells after 3 days by SRB assay; type: functional, cell-based; details: SK-MEL-2, 72 h; method in brief: as §1
1A9 = assay: Cytotoxicity against human 1A9 cells after 3 days by SRB assay; type: functional, cell-based; details: 1A9, 72 h; method in brief: as §1
[2] = Cytotoxicity against human U87MG cells after 3 days by SRB assay; type: functional, cell-based, U-87MG ATCC; details: U-87 MG, 72 h; method in brief: as §1
[3] = Cytotoxicity against human KBVIN cells after 3 days by SRB assay; type: functional, cell-based; details: 72 h; method in brief: as §1
MCF7 = assay: Cytotoxicity against human MCF7 cells after 3 days by SRB assay; type: functional, cell-based; details: MCF7, 72 h; method in brief: as §1
HCT-8 = assay: Cytotoxicity against human HCT8 cells after 3 days by SRB assay; type: functional, cell-based; details: HCT-8, 72 h; method in brief: as §1
KB [4] = assay: Cytotoxicity against human KB cells at 10 ug/ml after 3 days by SRB assay; type: functional; details: 72 h

Compound | IC50 (A549) [µg/mL] | IC50 (KB [1]) [µg/mL] | IC50 (PC-3) [µg/mL] | IC50 (SK-MEL-2) [µg/mL] | IC50 (1A9) [µg/mL] | IC50 [2] [µg/mL] | IC50 [3] [µg/mL] | IC50 (MCF7) [µg/mL] | IC50 (HCT-8) [µg/mL] | inhibition at 10 µg/mL (KB [4]) [%]
CC(C)=CCc1c2c(c(O)c3c1O[C@H](c1ccccc1O)[C@@H](O)C3=O)C=CC(C)(C)O2 | 13.5 (≈ 32 µM) | 16.5 (≈ 39.1 µM) | 15.4 (≈ 36.5 µM) | 14.8 (≈ 35 µM) | 15 (≈ 35.5 µM) | 14.8 (≈ 35 µM) | 13.3 (≈ 31.5 µM) | 12.8 (≈ 30.3 µM) | 12.1 (≈ 28.6 µM) | –
CO[C@H]1C(=O)c2c(O)c3c(c(CC=C(C)C)c2O[C@@H]1c1ccccc1O)OC(C)(C)C=C3 | 7.6 (≈ 17.4 µM) | 6.5 (≈ 14.9 µM) | 8.4 (≈ 19.2 µM) | 7.8 (≈ 17.9 µM) | 7.8 (≈ 17.9 µM) | 8.6 (≈ 19.7 µM) | 7 (≈ 16 µM) | 7 (≈ 16 µM) | 7.2 (≈ 16.5 µM) | –
CO[C@H]1C(=O)c2c(cc3c(c2O)C=CC(C)(C)O3)O[C@@H]1c1ccccc1O [BUCERACIDIN A] | 14.1 (≈ 38.3 µM) | > 10 | 16.3 (≈ 44.2 µM) | 15.6 (≈ 42.3 µM) | 14.9 (≈ 40.4 µM) | 16.1 (≈ 43.7 µM) | 15 (≈ 40.7 µM) | 13.6 (≈ 36.9 µM) | 15.5 (≈ 42.1 µM) | 31
CC1(C)C=Cc2c(cc3c(c2O)C(=O)C[C@@H](c2ccccc2O)O3)O1 [BUCERACIDIN B] | 9.9 (≈ 29.3 µM) | 9.5 (≈ 28.1 µM) | 13 (≈ 38.4 µM) | 14 (≈ 41.4 µM) | 11.5 (≈ 34 µM) | 14.2 (≈ 42 µM) | 9.5 (≈ 28.1 µM) | 9.3 (≈ 27.5 µM) | 12.8 (≈ 37.8 µM) | –
CC(C)=CCc1c2c(c(O)c3c1O[C@H](c1ccccc1O)CC3=O)C=CC(C)(C)O2 [MINIMIFLORIN] | 8 (≈ 19.7 µM) | 7.3 (≈ 18 µM) | 9.8 (≈ 24.1 µM) | 9 (≈ 22.1 µM) | 7.6 (≈ 18.7 µM) | 11 (≈ 27.1 µM) | 7.7 (≈ 18.9 µM) | 7.5 (≈ 18.5 µM) | 7.2 (≈ 17.7 µM) | –
CC(C)=CCc1c2c(c(O)c3c1O[C@H](c1ccccc1)[C@@H](O)C3=O)C=CC(C)(C)O2 [MUNDULINOL] | 7.5 (≈ 18.5 µM) | 8.5 (≈ 20.9 µM) | 9.3 (≈ 22.9 µM) | 8.5 (≈ 20.9 µM) | 8.2 (≈ 20.2 µM) | 13 (≈ 32 µM) | 7.5 (≈ 18.5 µM) | 7.5 (≈ 18.5 µM) | 7 (≈ 17.2 µM) | –
